Assay results as given in ChEMBL document CHEMBL1139378, “Dual integrin and gastrin-releasing peptide receptor targeted tumor imaging using 18F-labeled PEGylated RGD-bombesin heterodimer 18F-FB-PEG3-Glu-RGD-BBN” (J Med Chem, 2009).

Legend:
[1] = target: Gastrin-releasing peptide receptor (Homo sapiens) (UniProt P30550); assay: Displacement of [125I][Tyr4]BBN form gastrin-releasing peptide receptor in human PC3 cells
[2] = Drug uptake in human PC3 cells xenografted mouse tumor at 3.7 MBq, iv after 30 mins by micro PET imaging; assay type: ADME, organism-based, Neoplasm, PC-3; settings: in vivo, 0.5 h
In short: (§1)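 PC-3 xenograft nude mice (tumors 100–300 mm³) were given ~3.7 MBq (100 μCi) i.v. by tail vein under isoflurane. Static 5-min scans were taken at 30 min, 1 and 2 h (n = 4), plus a 35-min dynamic scan starting 1 min pi in one mouse. Images were OSEM-reconstructed without attenuation correction. Tumor and organ %ID/g came from ROIs on decay-corrected coronal images, assuming 1 g/mL density.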

[3] = Drug uptake in human PC3 cells xenografted mouse tumor at 3.7 MBq, iv after 60 mins by micro PET imaging; assay type: ADME, organism-based, Neoplasm, PC-3; settings: in vivo, 1 h
In short: as §1

[4] = Drug uptake in human PC3 cells xenografted mouse tumor at 3.7 MBq, iv after 120 mins by micro PET imaging; assay type: ADME, organism-based, Neoplasm, PC-3; settings: in vivo, 2 h
In short: as §1

Liver [5] = assay: Drug uptake in human PC3 cells xenografted mouse liver at 3.7 MBq, iv after 30 mins by micro PET imaging; assay type: ADME, organism-based, PC-3; settings: in vivo, 0.5 h
In short: as §1

[6] = Ratio of drug uptake in tumor to blood from human PC3 cells xenografted mouse at 3.7 MBq, iv after 120 mins by micro PET imaging; assay type: ADME, organism-based, PC-3; settings: tumour, 2 h
In short: (§2)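 Tumor/nontumor ratios were calculated from ROI-derived %ID/g on decay-corrected 5-min static microPET scans at 2 h after ~3.7 MBq i.v. tracer in PC-3 xenograft nude mice (n = 4).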

[7] = Ratio of drug uptake in tumor to liver from human PC3 cells xenografted mouse at 3.7 MBq, iv after 120 mins by micro PET imaging; assay type: ADME, organism-based, PC-3; settings: in vivo, 2 h
In short: as §2

[8] = Ratio of drug uptake in tumor to kidneys from human PC3 cells xenografted mouse at 3.7 MBq, iv after 120 mins by micro PET imaging; assay type: ADME, organism-based, PC-3; settings: in vivo, 2 h
In short: as §2

[9] = Ratio of drug uptake in tumor to muscle from human PC3 cells xenografted mouse at 3.7 MBq, iv after 120 mins by micro PET imaging; assay type: ADME, organism-based, PC-3; settings: in vivo, 2 h
In short: as §2

[10] = Drug uptake in human PC3 cells xenografted mouse tumor at 3.7 MBq, iv by micro PET imaging in presence of RGD; assay type: ADME, organism-based, Neoplasm, PC-3; settings: in vivo
In short: (§3)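 PC-3 tumor-bearing mice were co-injected i.v. with 3.7 MBq tracer and a blocking dose of c(RGDyK) (10 mg/kg), Aca-BBN(7–14) (15 mg/kg), or both. A 5-min static microPET scan was taken at 1 h pi (n = 3), and ROI-derived %ID/g was measured on decay-corrected coronal images.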

[11] = Drug uptake in human PC3 cells xenografted mouse tumor at 3.7 MBq, iv by micro PET imaging in presence of BBN; assay type: ADME, organism-based, Neoplasm, PC-3; settings: in vivo
In short: as §3

[12] = Drug uptake in human PC3 cells xenografted mouse tumor at 3.7 MBq, iv by micro PET imaging in presence of RGD and BBN; assay type: ADME, organism-based, Neoplasm, PC-3; settings: in vivo
In short: as §3

[13] = Drug uptake in human PC3 cells xenografted mouse tumor at 3.7 MBq, iv after 5 mins by micro PET imaging; assay type: ADME, organism-based, Neoplasm, PC-3; settings: in vivo
In short: as §1

[14] = Drug uptake in human PC3 cells xenografted mouse tumor at 3.7 MBq, iv after 15 mins by micro PET imaging; assay type: ADME, organism-based, Neoplasm, PC-3; settings: in vivo, 0.25 h
In short: as §1

[15] = Biodistribution in human PC3 cells xenografted athymic nude mouse tumor at 0.74 MBq, iv after 1 hr; assay type: ADME, organism-based, Neoplasm, PC-3; settings: in vivo
In short: (§4)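 PC-3 human prostate carcinoma cells were grown in F-12K with 10% FBS, and 5×10^6 cells were injected s.c. into the right front flank of male athymic nude mice. Each mouse received 0.74 MBq (20 μCi) tracer and was sacrificed at 1 h pi. Tissues were wet-weighed and γ-counted against an injectate aliquot. Values are %ID/g normalized to 20 g body mass, mean ± SD, n = 4.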

Kidney = assay: Biodistribution in human PC3 cells xenografted athymic nude mouse kidney at 0.74 MBq, iv after 1 hr; assay type: ADME, organism-based, PC-3; settings: in vivo
In short: as §4

Blood = assay: Biodistribution in human PC3 cells xenografted athymic nude mouse blood at 0.74 MBq, iv after 1 hr; assay type: ADME, organism-based, PC-3; settings: in vivo
In short: as §4

Heart = assay: Biodistribution in human PC3 cells xenografted athymic nude mouse heart at 0.74 MBq, iv after 1 hr; assay type: ADME, organism-based, PC-3; settings: in vivo
In short: as §4

Liver [16] = assay: Biodistribution in human PC3 cells xenografted athymic nude mouse liver at 0.74 MBq, iv after 1 hr; assay type: ADME, organism-based, PC-3; settings: in vivo
In short: as §4

Spleen = assay: Biodistribution in human PC3 cells xenografted athymic nude mouse spleen at 0.74 MBq, iv after 1 hr; assay type: ADME, organism-based, PC-3; settings: in vivo
In short: as §4

Bone = assay: Biodistribution in human PC3 cells xenografted athymic nude mouse bone at 0.74 MBq, iv after 1 hr; assay type: ADME, organism-based, Bone element, PC-3; settings: in vivo
In short: as §4

Muscle tissue = assay: Biodistribution in human PC3 cells xenografted athymic nude mouse muscle at 0.74 MBq, iv after 1 hr; assay type: ADME, organism-based, PC-3; settings: in vivo
In short: as §4

PC-3 [17] = assay: Cellular uptake in human PC3 cells after 30 mins; assay type: ADME, cell-based; settings: pc-3, 0.5 h
In short: (§5)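 PC-3 cells were seeded at 5×10^5 per well and left overnight, then PBS-rinsed and incubated with ~0.3 μCi/well radiotracer in culture medium at 37 or 4 °C for 15–120 min. Cells were washed with chilled PBS, trypsinized and γ-counted. Uptake is % of added radioactivity; two experiments, triplicate wells.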

PC-3 [18] = assay: Cellular uptake in human PC3 cells after 15 mins; assay type: ADME, cell-based; settings: pc-3, 0.25 h
In short: as §5

PC-3 [19] = assay: Cellular uptake in human PC3 cells after 60 mins; assay type: ADME, cell-based; settings: pc-3, 1 h
In short: as §5

PC-3 [20] = assay: Cellular uptake in human PC3 cells after 120 mins; assay type: ADME, cell-based; settings: pc-3, 2 h
In short: as §5

PC-3 [21] = assay: Inhibition of cellular uptake in human PC3 cells after 60 mins in presence of RGD; settings: pc-3, 1 h
PC-3 [22] = assay: Inhibition of cellular uptake in human PC3 cells after 60 mins in presence of BBN; settings: pc-3, 1 h
PC-3 [23] = assay: Inhibition of cellular uptake in human PC3 cells after 60 mins in presence of RGD and BBN; settings: pc-3, 1 h

Gastrin-releasing peptide receptor (Homo sapiens), sequence (P30550 whole entry, looked up): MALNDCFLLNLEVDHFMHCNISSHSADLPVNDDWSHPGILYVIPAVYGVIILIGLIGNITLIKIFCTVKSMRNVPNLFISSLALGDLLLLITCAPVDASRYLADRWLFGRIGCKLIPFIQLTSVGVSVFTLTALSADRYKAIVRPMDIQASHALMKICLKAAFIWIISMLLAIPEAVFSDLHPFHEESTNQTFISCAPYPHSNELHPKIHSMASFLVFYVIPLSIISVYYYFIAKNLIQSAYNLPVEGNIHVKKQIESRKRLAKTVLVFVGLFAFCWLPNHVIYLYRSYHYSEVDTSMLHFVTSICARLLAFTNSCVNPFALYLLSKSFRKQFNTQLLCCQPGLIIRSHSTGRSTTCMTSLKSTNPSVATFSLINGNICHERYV

`CSCC[C@H](NC(=O)[C@H](CC(C)C)NC(=O)[C@H](Cc1c[nH]cn1)NC(=O)CNC(=O)[C@@H](NC(=O)[C@H](C)NC(=O)[C@H](Cc1c[nH]c2ccccc12)NC(=O)[C@H](CCC(N)=O)NC(=O)CCCCCNC(=O)CC[C@H](NC(=O)COCCOCCOCCN)C(=O)NCCCC[C@@H]1NC(=O)[C@H](CCCNC(=N)N)NC(=O)CNC(=O)[C@H](CC(=O)O)NC(=O)[C@@H](Cc2ccc(O)cc2)NC1=O)C(C)C)C(N)=O` gave an IC50 [1] of 85.4 nM.
With `CSCC[C@@H](NC(=O)[C@H](CC(C)C)NC(=O)[C@@H](Cc1c[nH]cn1)NC(=O)CNC(=O)[C@H](NC(=O)[C@H](C)NC(=O)[C@@H](Cc1c[nH]c2ccccc12)NC(=O)[C@H](CCC(N)=O)NC(=O)CCCCCNC(=O)CC[C@H](NC(=O)COCCOCCOCCNC(=O)c1ccc([18F])cc1)C(=O)NCCCC[C@H]1NC(=O)[C@@H](CCCNC(=N)N)NC(=O)CNC(=O)[C@@H](CC(=O)O)NC(=O)[C@H](Cc2ccc(O)cc2)NC1=O)C(C)C)C(N)=O` the Drug uptake [2] was 6.35 % ID/g, the Drug uptake [3] was 4.41 % ID/g and the Drug uptake [4] was 2.88 % ID/g. It also gave a Drug uptake (Liver [5]) of 2 % ID/g, a Ratio [6] of 8.1 and a Ratio [7] of 6.43. For the same compound, the Ratio [8] was 1.44, the Ratio [9] was 10.54 and the Drug uptake [10] was 2.19 % ID/g. For the same compound, the Drug uptake [11] was 1.58 % ID/g, the Drug uptake [12] was 0.43 % ID/g and the Drug uptake [13] was 3.54 % ID/g. For the same compound, the Drug uptake [14] was 4.86 % ID/g, the Drug uptake [15] was 4 % ID/g and the Drug uptake (Kidney) was 4.87 % ID/g. For the same compound, the Drug uptake (Blood) was 2 % ID/g, the Drug uptake (Heart) was 2 % ID/g and the Drug uptake (Liver [16]) was 2 % ID/g. The Drug uptake (Spleen) was 2 % ID/g, the Drug uptake (Bone) was 2 % ID/g and the Drug uptake (Muscle tissue) was 2 % ID/g. It also gave a Drug uptake (PC-3 [17]) of 5.51%, a Drug uptake (PC-3 [18]) of 4.72% and a Drug uptake (PC-3 [19]) of 5.87%. The Drug uptake (PC-3 [20]) was 6.65%, the Inhibition (PC-3 [21]) was 17.55% and the Inhibition (PC-3 [22]) was 83.67%. The Inhibition (PC-3 [23]) was 91.97%.
With `CSCC[C@@H](NC(=O)[C@H](CC(C)C)NC(=O)[C@@H](Cc1c[nH]cn1)NC(=O)CNC(=O)[C@H](NC(=O)[C@H](C)NC(=O)[C@@H](Cc1c[nH]c2ccccc12)NC(=O)[C@H](CCC(N)=O)NC(=O)CCCCCNC(=O)CC[C@H](NC(=O)COCCOCCOCCNC(=O)c1ccc(F)cc1)C(=O)NCCCC[C@H]1NC(=O)[C@@H](CCCNC(=N)N)NC(=O)CNC(=O)[C@@H](CC(=O)O)NC(=O)[C@H](Cc2ccc(O)cc2)NC1=O)C(C)C)C(N)=O` the IC50 ([1]; pc-3) was 73.3 nM.
